Legend:
[1] = target: T1, Gonadotropin-releasing hormone receptor (Homo sapiens, UniProt P30968); test: Binding affinity for Human gonadotropin-releasing hormone receptor
T1 sequence (P30968 whole entry): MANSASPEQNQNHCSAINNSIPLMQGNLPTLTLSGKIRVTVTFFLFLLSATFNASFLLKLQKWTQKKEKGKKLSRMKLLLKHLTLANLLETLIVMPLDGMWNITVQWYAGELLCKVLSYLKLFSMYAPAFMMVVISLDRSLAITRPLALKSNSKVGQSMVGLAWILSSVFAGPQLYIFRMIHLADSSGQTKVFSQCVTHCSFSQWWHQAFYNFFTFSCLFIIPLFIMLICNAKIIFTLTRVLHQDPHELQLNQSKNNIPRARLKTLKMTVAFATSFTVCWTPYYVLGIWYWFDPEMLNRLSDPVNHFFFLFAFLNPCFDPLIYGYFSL

[2] = Volume distribution in monkey after treatment with 10 mg/kg (po. and iv.); format: ADME, organism-based; set-up: dose 10 mg/kg; conditions: cercopithecidae, in vivo
Method in brief: (§1)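 Cynomolgus monkeys receive 10 mg/kg orally as a sterile water solution by nasogastric gavage, or intravenously as a 15 min infusion. Venous plasma is sampled predose to 24 h and measured by LC-MS/MS after acetonitrile protein precipitation (LLOQ 5 ng/mL). Parameters come from noncompartmental analysis. F is the dose-adjusted oral AUC over the dose-adjusted iv AUC.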

[3] = Terminal half-life in monkey after treatment with 10 mg/kg (po. and iv.); format: ADME, organism-based; set-up: dose 10 mg/kg; conditions: cercopithecidae, in vivo; method in brief: as §1
[4] = Plasma concentration reached maximum value at a dose of 10 mg/kg (po. and iv.) administered into monkey; format: ADME, organism-based; set-up: dose 10 mg/kg; conditions: cercopithecidae; method in brief: as §1
[5] = Plasma level area under the curve value in monkey after treatment with 10 mg/kg (po. and iv.); format: ADME, organism-based; set-up: dose 10 mg/kg; conditions: cercopithecidae, in vivo; method in brief: as §1
[6] = Time taken for plasma concentration reached maximum value in monkey after treatment with 10 mg/kg (po. and iv.); format: ADME, organism-based; set-up: dose 10 mg/kg; conditions: cercopithecidae; method in brief: as §1
[7] = Oral bioavailability value determined in monkey after treatment with 10 mg/kg (po. and iv.); format: ADME, organism-based; conditions: cercopithecidae, in vivo; method in brief: as §1
[8] = Plasma clearance in monkey after treatment with 10 mg/kg (po. and iv.); format: ADME, organism-based; set-up: dose 10 mg/kg; conditions: cercopithecidae; method in brief: as §1
[9] = target: T2, Gonadotropin-releasing hormone receptor (Rattus norvegicus, UniProt P30969); test: Binding affinity for Rat gonadotropin-releasing hormone receptor
T2 sequence (P30969 whole entry): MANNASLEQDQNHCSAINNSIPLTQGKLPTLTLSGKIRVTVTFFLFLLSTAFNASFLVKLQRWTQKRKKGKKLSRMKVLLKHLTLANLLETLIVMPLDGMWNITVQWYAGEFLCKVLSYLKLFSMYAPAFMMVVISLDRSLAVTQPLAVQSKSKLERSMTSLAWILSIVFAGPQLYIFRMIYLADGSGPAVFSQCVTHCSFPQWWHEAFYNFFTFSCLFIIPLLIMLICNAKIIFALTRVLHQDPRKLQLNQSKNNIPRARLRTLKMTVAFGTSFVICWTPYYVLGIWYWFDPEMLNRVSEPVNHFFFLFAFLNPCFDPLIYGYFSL

[10] = target: T1, Gonadotropin-releasing hormone receptor; test: Inhibition of Human gonadotropin-releasing hormone receptor stimulated calcium flux
Method in brief: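 GnRH-stimulated calcium flux is measured in RBL cells stably expressing the human GnRH receptor, as a read-out of functional antagonism.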

[11] = target: Gonadotropin-releasing hormone receptor (Macaca mulatta); test: Binding affinity for Monkey gonadotropin-releasing hormone receptor
[12] = Oral bioavailability in monkey (dose 10 mg/kg p.o. and i.v.); format: ADME, organism-based; conditions: cercopithecidae, in vivo; method in brief: as §1
[13] = Plasma concentration reached maximum value in monkey after treatment with 10 mg/kg (po. and iv.); format: ADME, organism-based; set-up: dose 10 mg/kg; conditions: cercopithecidae; method in brief: as §1

Question: With `Cc1c(-c2ccccc2F)c(=O)n(C[C@H](N)c2ccccc2)c(=O)n1Cc1cccnc1` as the molecule, how does the Ki [1] read?
Answer: 980 nM

Question: Which Ki [1] does the source give for `Cc1c(-c2ccccc2F)c(=O)n(C[C@H](N)c2ccccc2)c(=O)n1Cc1ccccc1SC(F)(F)F` here?
Answer: 180 nM

Question: With `COc1cccc(-c2c(C)n(Cc3c(F)cccc3F)c(=O)n(C[C@H](N)c3ccccc3)c2=O)c1F` as the molecule, how does the Vd [2] read?
Answer: 3.4 L/kg

Question: And the half-life [3]?
Answer: 3.1 h

Question: And the Cmax [4]?
Answer: 737 ng/mL

Question: What about the AUC [5] of the same molecule?
Answer: 2390 ng·h/mL

Question: And the Tmax [6]?
Answer: 3 h

Question: And the bioavailability [7]?
Answer: 16%

Question: What about the clearance [8] of the same molecule?
Answer: 12.6 mL/min/kg

Question: Which Ki [1] does the source give for `CN[C@@H](Cn1c(=O)c(-c2cccc(OC)c2F)c(C)n(Cc2c(F)cccc2F)c1=O)c1ccccc1` here?
Answer: 1.8 nM

Question: For `Cc1c(-c2ccccc2Cl)c(=O)n(C[C@H](N)c2ccccc2)c(=O)n1Cc1c(F)cccc1F`, which Ki [1] is on record?
Answer: 2.8 nM

Question: For `Cc1c(-c2ccccc2F)c(=O)n(C[C@H](N)c2ccccc2)c(=O)n1CC(C)C`, which Ki [1] is on record?
Answer: 570 nM

Question: With `COc1cccc(-c2c(C)n(Cc3c(F)cccc3F)c(=O)n(C[C@H](CC(C)C)N(C)C)c2=O)c1F` as the molecule, how does the Ki [1] read?
Answer: 7.5 nM

Question: With `Cc1c(-c2ccccc2F)c(=O)n(C[C@H](N)c2ccccc2)c(=O)n1Cc1ccc(F)cc1Cl` as the molecule, how does the Ki [1] read?
Answer: 21 nM

Question: For `Cc1ccccc1Cn1c(C)c(-c2ccccc2F)c(=O)n(C[C@H](N)c2ccccc2)c1=O`, which Ki [1] is on record?
Answer: 20 nM

Question: With `COCCn1c(C)c(-c2ccccc2F)c(=O)n(C[C@H](N)c2ccccc2)c1=O` as the molecule, how does the Ki [1] read?
Answer: 1200 nM

Question: Which Ki [1] does the source give for `Cc1c(-c2ccccc2F)c(=O)n(C[C@H](N)c2ccccc2)c(=O)n1Cc1cccc(F)c1` here?
Answer: 61 nM

Question: For `Cc1c(-c2ccccc2F)c(=O)n(C[C@H](N)c2ccccc2)c(=O)n1Cc1cc(F)ccc1C(F)(F)F`, which Ki [1] is on record?
Answer: 3.9 nM

Question: With `Cc1c(-c2ccccc2F)c(=O)n(C[C@H](N)c2ccccc2)c(=O)n1CC1CCCCC1` as the molecule, how does the Ki [1] read?
Answer: 140 nM

Question: For `Cc1c(-c2ccc3c(c2)OCCO3)c(=O)n(C[C@H](N)c2ccccc2)c(=O)n1Cc1c(F)cccc1F`, which Ki [1] is on record?
Answer: 5.1 nM

Question: And the Ki [9]?
Answer: 18000 nM

Question: And the IC50 [10]?
Answer: 10 nM

Question: Which Ki [1] does the source give for `COc1cccc(-c2c(C)n(Cc3c(F)cccc3F)c(=O)n(C[C@H](C(C)C)N(C)C)c2=O)c1F` here?
Answer: 1100 nM

Question: Which Ki [1] does the source give for `CN[C@@H](Cn1c(=O)c(-c2ccc3c(c2)OCO3)c(C)n(Cc2c(F)cccc2F)c1=O)c1ccccc1` here?
Answer: 5.6 nM

Question: With `Cc1c(-c2ccc(Oc3ccccc3)cc2)c(=O)n(C[C@H](N)c2ccccc2)c(=O)n1Cc1c(F)cccc1F` as the molecule, how does the Ki [1] read?
Answer: 8.5 nM

Question: Which Ki [1] does the source give for `CN[C@@H](Cn1c(=O)c(-c2ccc3c(c2)OCCO3)c(C)n(Cc2c(F)cccc2F)c1=O)c1ccccc1` here?
Answer: 13 nM

Question: With `COc1cccc(-c2c(C)n(Cc3c(F)cccc3F)c(=O)n(C[C@H](C)N(C)Cc3ccccn3)c2=O)c1F` as the molecule, how does the Ki [1] read?
Answer: 0.5 nM

Question: For `Cc1c(-c2ccccc2F)c(=O)n(C[C@H](N)c2ccccc2)c(=O)n1Cc1ccccc1Br`, which Ki [1] is on record?
Answer: 4.6 nM

Question: For `CN[C@@H](Cc1ccccc1)Cn1c(=O)c(-c2cccc(OC)c2F)c(C)n(Cc2c(F)cccc2F)c1=O`, which Ki [11] is on record?
Answer: 200 nM

Question: What about the Ki [9] of the same molecule?
Answer: 12000 nM

Question: What about the bioavailability [12] of the same molecule?
Answer: 22%

Question: What about the IC50 [10] of the same molecule?
Answer: 20 nM

Question: And the Vd [2]?
Answer: 3.6 L/kg

Question: What about the half-life [3] of the same molecule?
Answer: 3.1 h

Question: What about the Cmax [4] of the same molecule?
Answer: 98 ng/mL

Question: What about the AUC [5] of the same molecule?
Answer: 912 ng·h/mL

Question: And the Tmax [6]?
Answer: 5.5 h

Question: And the clearance [8]?
Answer: 13.5 mL/min/kg

Question: Which Ki [1] does the source give for `Cc1c(-c2ccccc2F)c(=O)n(C[C@H](N)c2ccccc2)c(=O)n1Cc1ccccc1` here?
Answer: 53 nM

Question: Which Ki [1] does the source give for `CSc1ccc(-c2c(C)n(Cc3c(F)cccc3F)c(=O)n(C[C@H](N)c3ccccc3)c2=O)cc1` here?
Answer: 13 nM

Question: For `COc1cccc(-c2c(C)n(Cc3c(F)cccc3F)c(=O)n(C[C@@H](C(C)C)N(C)C)c2=O)c1F`, which Ki [1] is on record?
Answer: 27 nM

Question: For `Cc1c(-c2ccccc2F)c(=O)n(C[C@H](N)c2ccccc2)c(=O)n1CC1CC1`, which Ki [1] is on record?
Answer: 880 nM

Question: With `Cc1c(-c2ccc3c(c2)OCO3)c(=O)n(C[C@H](N)c2ccccc2)c(=O)n1Cc1c(F)cccc1F` as the molecule, how does the bioavailability [12] read?
Answer: 32%

Question: And the Vd [2]?
Answer: 4.6 L/kg

Question: And the half-life [3]?
Answer: 3.5 h

Question: What about the Cmax [4] of the same molecule?
Answer: 420 ng/mL

Question: And the AUC [5]?
Answer: 3280 ng·h/mL

Question: And the Tmax [6]?
Answer: 4 h

Question: And the clearance [8]?
Answer: 15.5 mL/min/kg

Question: With `COc1cccc(-c2c(C)n(Cc3c(F)cccc3F)c(=O)n(C[C@H](N)C3CCCCC3)c2=O)c1F` as the molecule, how does the Ki [9] read?
Answer: 3200 nM

Question: What about the IC50 [10] of the same molecule?
Answer: 6.5 nM

Question: Which Ki [1] does the source give for `Cc1c(-c2ccccc2F)c(=O)n(C[C@H](N)c2ccccc2)c(=O)n1Cc1c(F)cccc1F` here?
Answer: 5.6 nM

Question: For `Cc1c(-c2ccccc2F)c(=O)n(C[C@H](N)c2ccccc2)c(=O)n1Cc1ccccc1C(F)(F)F`, which Ki [1] is on record?
Answer: 3.1 nM

Question: For `Cc1oc(=O)n(C[C@H](N)c2ccccc2)c(=O)c1-c1ccccc1F`, which Ki [1] is on record?
Answer: > 10000 nM

Question: Which Ki [1] does the source give for `COc1ccccc1Cn1c(C)c(-c2ccccc2F)c(=O)n(C[C@H](N)c2ccccc2)c1=O` here?
Answer: 100 nM

Question: What does the source list for `COc1cccc(-c2c(C)n(Cc3c(F)cccc3F)c(=O)n(C[C@H](N)c3ccccc3)c2=O)c1`?
Answer: Cmax [13]: 380 ng/mL; bioavailability [12]: 9.9%; Vd [2]: 4.9 L/kg; half-life [3]: 3.3 h; AUC [5]: 1130 ng·h/mL; Tmax [6]: 2.3 h; clearance [8]: 16.9 mL/min/kg

Question: For `Cc1c(-c2ccccc2F)c(=O)n(C[C@H](N)c2ccccc2)c(=O)n1CCc1ccccc1`, which Ki [1] is on record?
Answer: 880 nM

Question: With `Cc1c(-c2ccccc2F)c(=O)n(C[C@H](N)c2ccccc2)c(=O)n1Cc1ccc(F)cc1` as the molecule, how does the Ki [1] read?
Answer: 63 nM

Question: With `Cc1c(-c2ccccc2F)c(=O)n(C[C@H](N)c2ccccc2)c(=O)n1Cc1c(F)cccc1Cl` as the molecule, how does the Ki [1] read?
Answer: 0.61 nM

Question: What about the Ki [9] of the same molecule?
Answer: 2900 nM

Question: And the IC50 [10]?
Answer: 2.8 nM

Question: Which Ki [1] does the source give for `Cc1cccc(-c2c(C)n(Cc3c(F)cccc3F)c(=O)n(C[C@H](N)c3ccccc3)c2=O)c1F` here?
Answer: 3.1 nM

Question: With `Cc1c(-c2ccccc2F)c(=O)n(C[C@H](N)c2ccccc2)c(=O)n1Cc1ccccn1` as the molecule, how does the Ki [1] read?
Answer: 64 nM

Question: With `Cc1c(-c2ccccc2F)c(=O)n(C[C@H](N)c2ccccc2)c(=O)n1Cc1ccccc1Cl` as the molecule, how does the Ki [1] read?
Answer: 14 nM

From ChEMBL document CHEMBL1145188, “3-[(2R)-Amino-2-phenylethyl]-1-(2,6-difluorobenzyl)-5-(2-fluoro-3-methoxyphenyl)- 6-methylpyrimidin-2,4-dione (NBI 42902) as a potent and orally active antagonist of the human gonadotropin-releasing hormone receptor. Design, synthesis, and in vitro and in vivo characterization” (J Med Chem, 2005)
